# hERG rescue – compounds protecting human hERG from proarrhythmic drug block. CHO-hERG, FluxOR thallium flux, dofetilide IC70 present. Q12809. activation (rescue from dofetilide block), less the hit threshold, % at 10 µM. actives 0.51% (n = 310,000);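 active = activation above the mean of controls blocked by dofetilide plus 5 SD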;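 note: thallium influx through hERG after potassium depolarization seen as dye fluorescence rise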
# KCNK9 inh – human KCNK9 channel inhibition. B-score at 10 µM. actives 1.2% (n = 310,000). HEK293 KCNK9, FluxOR thallium flux fluorescence; hits give low values. AID 488922. Q9NPC2;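 active = ratio B-score over 3 SD below the library mean, with starting fluorescence within 5 SD of its mean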;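 note: negative B-score means less thallium flux so channel inhibition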
# KCNQ1 inh – blocks the human KCNQ1 potassium channel. actives 1.3% (n = 310,000). CHO-K1 KCNQ1, FluxOR thallium flux fluorescence; hits give high values. P51787. B-score at 10 µM;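 active = compounds whose thallium flux B-score, printed positive for inhibition, exceeds three library SD while starting fluorescence stays within three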;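 note: channel opened by potassium depolarization with thallium stimulus after 20 min compound exposure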
# KCC2 mod – modulators of human KCC2 chloride dependent transport; B-score of Tl+ flux slope (higher = more flux/activation; lower = inhibition) at 10 µM; KCC2 cells, thallium flux FluoZin-2 fluorescence; actives 2.2% (n = 190,000);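 active = thallium flux slope and its plate-corrected score both differing from the plate sample mean at a set confidence after two filtering rounds, in either direction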;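 note: slope of fluorescence scaled to starting intensity during 10 to 20 s after thallium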
# KCNQ1 pot – human KCNQ1 channel potentiation or activation; B-score at 10 µM; CHO-K1 KCNQ1, thallium flux FluxOR fluorescence; hits give high values; actives 0.35% (n = 310,000);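 active = fluorescence ratio B-score, a plate-corrected score, at least three library SD, with initial intensity B-score within 5 SD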
#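 Schedule – 37 °C overnight plating, 90-min dark dye load, 20-min compound pretreatment · System – stable KCNQ1 CHO-K1 line · Probe or stimulus – thallium- and potassium-containing depolarizing buffer · Measured by – kinetic FluxOR fluorescence, 10 s baseline plus 110 s post-stimulus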
# KCNK3 block – human KCNK3 channel inhibition, primary screen; CHO-KCNK3 thallium flux, FluxOR fluorescence; hits give low values; B-score at 10 µM; AID 602410; actives 0.84% (n = 340,000);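 active = B-score under library mean minus 4 SD, starting fluorescence ratio at most library mean plus 5 SD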;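 note: more negative B-score means stronger inhibition of thallium flux through KCNK3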
# Target sequence (O14649 whole entry, looked up): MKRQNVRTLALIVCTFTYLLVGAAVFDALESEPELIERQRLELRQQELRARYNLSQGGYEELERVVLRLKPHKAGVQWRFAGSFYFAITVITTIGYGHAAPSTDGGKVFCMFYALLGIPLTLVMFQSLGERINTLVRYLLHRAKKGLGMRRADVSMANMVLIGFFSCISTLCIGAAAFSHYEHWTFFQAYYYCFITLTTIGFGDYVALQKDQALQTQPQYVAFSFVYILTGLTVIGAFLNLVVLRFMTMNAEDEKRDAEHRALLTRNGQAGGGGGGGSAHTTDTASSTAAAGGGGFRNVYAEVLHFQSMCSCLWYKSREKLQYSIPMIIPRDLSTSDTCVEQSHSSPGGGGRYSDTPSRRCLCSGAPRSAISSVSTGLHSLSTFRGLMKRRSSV
# * = called active by the depositor; i = inactive; · = no result given. An excerpt weighted towards active compounds, which were near 4.1% of everything screened.
SMILES,hERG rescue,KCNK9 inh,KCNQ1 inh,KCC2 mod,KCNQ1 pot,KCNK3 block
CCc1ncc(CN2CCCC(C(=O)Nc3cccc(-c4ccc(F)cc4)c3)C2)cn1 (centres undefined),-15,i,i,·,i,i
CCn1cnc2scc(-c3ccccc3)c2c1=O,-10,i,i,-0.76,i,i
CCOc1ccc(NC(=O)CSc2nc3[nH]ncc3c(=O)n2-c2ccccc2OC)cc1,-7,i,i,0.35,i,i
COc1ccc(OC)c(S(=O)(=O)Nc2ccc3c(c2)N(C(C)=O)CCC3)c1,-11,i,i,·,13*,i
Cc1nc(NCc2ccccc2)[nH]c(=O)c1CCC(C)C,-9,i,i,1.1,i,i
O=C(Nc1cccc(C(=O)N2CCCCC2)c1)C1CC1,·,·,·,·,·,i
COc1ccc(OC)c(-c2oc3ccccc3c(=O)c2O)c1,-8,i,i,6.8*,i,i
CCOC(=O)c1ccccc1NC(=O)CSc1nnc(C)c(=O)[nH]1,-4,i,i,·,i,i
O=C(CSc1nc(O)cc(=O)n1C1CCCC1)Nc1cccc(Cl)c1Cl,-8,i,i,-1.4,i,i
CC1CCCCC1NS(=O)(=O)c1ccc(S(=O)(=O)N2CCCC2)cc1 (centres undefined),-4,i,i,-1.3,i,i
COc1ccc(NC(=O)CN2CCN(c3ccccc3C)CC2)cc1,-4,i,i,·,i,i
O=C(NCc1cccs1)c1ccc(CS(=O)(=O)c2ccc(Cl)cc2)o1,-7,i,i,·,i,i
CCCN1CCN(CCCNC(=O)c2cc3c(=O)[nH]c4ccccc4c3s2)CC1,-7,i,i,-1.2,i,i
Cn1nc(-c2ccccc2)c(CSc2ccccc2)c1Cl,-7,-7.3*,i,-0.15,i,i
COc1ccc(N(C)C(=O)c2ccc3nc(-c4ccccc4)c(-c4ccccc4)nc3c2)cc1,-10,-7.4*,9*,-0.17,i,i
O=C(Nc1ccc(F)c(Cl)c1)Nc1csc2ccccc12,-34,i,i,-0.18,i,i
CN(C)C(=O)COn1c(SCC(=O)N(C)C)nc2ccccc2c1=O,-8,i,i,1.1,i,i
O=C(NCc1nc2ncc(Br)cc2[nH]1)c1ccccc1,6.2*,i,i,-0.48,i,i
COC(=O)c1ccc(COC(=O)CNC(=O)CNC(=O)c2ccc(C)cc2)cc1,-11,i,i,-0.72,i,i
CSc1ccc(CN(C)Cc2cc(=O)oc3c(C)c(C)ccc23)cc1,-15,i,7*,·,i,i
CCOc1ccc(NC(=O)Nc2cccc(C(=O)O)c2)cc1,-2,i,i,1,i,i
COc1cc(C2c3cc4c(cc3C(OC3OC5COC(c6cccs6)OC5C(O)C3O)C3COC(=O)C23)OCO4)cc(OC)c1O (centres undefined),-13,i,8*,0.96,i,i
CC1CCCC(C)N1C(=O)COC(=O)CNC(=O)c1ccccc1F (centres undefined),·,·,·,·,·,i
Cc1ccc(C(C(=O)NCc2ccco2)N(CCc2ccccc2)C(=O)Cn2nnc3ccccc32)o1 (centres undefined),·,·,·,-0.52,·,i
COc1cccc(Nc2ncnc3sc(C)cc23)c1,-5,i,i,·,i,i
SMILES,hERG rescue,KCNK9 inh,KCNQ1 inh,KCC2 mod,KCNQ1 pot,KCNK3 block
Cc1cn2c(nc1=O)OC1C(O)C(COC(=O)c3ccccc3)OC12 (centres undefined),5.0*,i,i,·,i,i
Cc1nc2ccccc2n1CC(=O)NCCN1CCOCC1,-4,i,i,0.13,i,i
CC(=O)Nc1cccc(N2C(=O)CC(Cc3ccccc3)C2=O)c1 (centres undefined),-6,i,i,1,i,i
CCCCN=C(NNc1ccc(Br)cc1)C(=O)OCC,-6,-7.6*,i,-1.6,i,i
O=C(C1CC1)N1CCc2sccc2C1c1ccc(Cl)cc1 (centres undefined),-3,i,6*,-2.2,i,i
C/C(=N\Nc1ccc(C(=O)O)cc1)c1nc2ccccc2n1C,-14,i,i,-0.091,i,·
S=c1nccc(-c2cccs2)[nH]1,-12,i,i,2.8,i,i
Cc1cc(C)n(/C(=C\N(C)C)C(=O)c2ccc(Cl)cc2)n1,5.6*,i,i,0.31,i,i
CC(C)C(=O)Nc1ccc(NC(=O)CCc2ccccc2)cn1,9.1*,i,i,-0.64,i,i
CCN(CC)S(=O)(=O)c1cccc(C(=O)NC2CCCCC2)c1,-12,i,i,·,i,i
O=C(Nc1nnc(-c2ccc(Cl)cc2)o1)C1=COCCO1,-6,i,i,9.4*,i,i
O=C1C(=O)N(Cc2ccccc2)C(=O)N1CCN1C(=O)c2ccccc2C1=O,-10,i,i,-1.2,i,i
CC(C)c1ccccc1-n1c(SCC(=O)N2CCc3ccccc3C2)nc2ccccc2c1=O,-11,i,9*,-2.5,i,i
COc1ccc(CCNC(=O)C(CC(C)C)NC(N)=O)cc1 (centres undefined),-6,i,i,0.53,i,i
CN(C)CCn1c(=O)n(-c2ccc(F)cc2)c(=O)c2c3c(sc21)CCCCC3,-8,i,i,-0.99,i,i
O=S(=O)(c1ccccc1)N1CCN(Cc2c(O)ccc3ccccc23)CC1,·,·,·,·,·,i
O=C1NC(=O)/C(=C/c2ccccc2Oc2ccc(Cl)cc2)S1,-10,i,11*,·,i,i
CCCn1nnnc1SCC(=O)c1ccc(NC(C)=O)cc1,-13,i,i,0.33,i,i
CCCCN1C(=O)/C(=C/C=C2\N(C)c3ccccc3C2(C)C)SC1=S,-17,i,11*,-0.13,i,·
CCOc1cc(C(=S)N2CCOCC2)ccc1OC(=O)c1ccc(C)cc1,-9,i,i,·,i,i
CCCCNC(=S)N=Nc1c(O)n(Cc2ccccc2)c2ccccc12,3,i,i,8.8*,i,i
COc1ccc(-c2c[n+]3c(n2-c2ccc(C)cc2)CCCCC3)cc1,-22,i,9*,1.1,i,i
COc1ncccc1C(=O)N1CCC(n2nccc2NC(=O)CC(C)C)CC1,-7,i,i,·,i,i
CN1/C(=C\C=N\NC(=O)c2ccccc2Br)C(C)(C)c2ccccc21,-25,i,9*,-1.9,i,i

# Screening results: PubChem, several laboratories
